Test results published in ChEMBL document CHEMBL1821590, “Novel dihydropyrimidines and its pyrazole derivatives: synthesis and pharmacological screening” (Eur J Med Chem, 2011).
Values after ≈ are worked out from the molar mass of the structure shown.

Tests used:
Assay type in all cases: functional
Candida albicans [1] = assay: Antimicrobial activity against Candida albicans at 50 ug/ml by paper disc method; details: read-out: IZ
How it was run: (§1)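 Paper disc method against A. niger and C. albicans, with compounds at 25, 50 and 100 µg/mL. Amphotericin-B as standard.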

Bacillus subtilis [2] = assay: Antimicrobial activity against Bacillus subtilis at 100 ug/ml by agar plate diffusion technique; details: read-out: IZ
How it was run: (§2)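 Agar plate diffusion against E. coli, P. aeruginosa, S. aureus and B. subtilis, with compounds at 25, 50 and 100 µg/mL. Streptomycin as standard.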

[3] = Antioxidant activity assessed as inhibition of lipid peroxidation using egg lecithin liposomes incubated for 1 hr
How it was run: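 Egg lecithin (3 mg/mL, phosphate buffer pH 7.4) sonicated 10 min to form liposomes. Sample or ascorbic acid (12.5–100 µg/mL) added. Peroxidation induced with FeCl3 and L-ascorbic acid, 1 h at 37 °C. Stopped with HCl/TCA/TBA/BHA, boiled 15 min, centrifuged, supernatant read at 532 nm. Triplicate. % inhibition vs control. IC50 derived.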

Metaphire posthuma [4] = assay: Anthelmintic activity against Pheretima posthuma assessed as time taken for parasite death at 0.2% w/v
How it was run: (§3)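 Earthworms (Pheretima posthuma, spelled Perituma posthuma in text) exposed to test compounds at 0.1, 0.2 and 0.5% w/v. Albendazole served as standard, with an untreated control. Paralysis was recorded as the time until worms became motionless, then time to death was recorded, in minutes. Each value is the mean of three determinations with S.D.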

Bacillus subtilis [5] = assay: Antimicrobial activity against Bacillus subtilis at 25 ug/ml by agar plate diffusion technique; details: read-out: IZ; how it was run: as §2
Bacillus subtilis [6] = assay: Antimicrobial activity against Bacillus subtilis at 50 ug/ml by agar plate diffusion technique; details: read-out: IZ; how it was run: as §2
Staphylococcus aureus [7] = assay: Antimicrobial activity against Staphylococcus aureus at 50 ug/ml by agar plate diffusion technique; details: read-out: IZ; how it was run: as §2
Metaphire posthuma [8] = assay: Anthelmintic activity against Pheretima posthuma assessed as time taken for complete parasite paralysis at 0.1% w/v
How it was run: (§4)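 Earthworms (Pheretima posthuma) exposed to test solutions at 0.1, 0.2 and 0.5% w/v; time in minutes to complete paralysis (worms motionless) recorded. Albendazole as standard. Mean of three determinations ± S.D.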

Aspergillus niger [9] = assay: Antimicrobial activity against Aspergillus niger at 25 ug/ml by paper disc method; details: read-out: IZ; how it was run: as §1
Metaphire posthuma [10] = assay: Anthelmintic activity against Pheretima posthuma assessed as time taken for complete parasite paralysis at 0.2% w/v; how it was run: as §4
Aspergillus niger [11] = assay: Antimicrobial activity against Aspergillus niger at 100 ug/ml by paper disc method; details: read-out: IZ; how it was run: as §1
Aspergillus niger [12] = assay: Antimicrobial activity against Aspergillus niger at 50 ug/ml by paper disc method; details: read-out: IZ; how it was run: as §1
[13] = Antiinflammatory activity assessed as inhibition of albumin denaturation at 100 ug/ml by UV-visible spectrophotometry
How it was run: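 Compounds dissolved in minimal DMF, diluted in PBS pH 7.4 (final DMF <2.5%). 1 mL test solution (100 µg/mL) plus 1 mL 1% albumin in PBS, 15 min at 27 ± 1 °C, then heated 10 min at 60 ± 1 °C. After cooling, turbidity read at 660 nm. % inhibition = [(Vt/Vc) − 1] × 100 against a no-drug control. Triplicate, averaged. Diclofenac standard.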

Metaphire posthuma [14] = assay: Anthelmintic activity against Pheretima posthuma assessed as time taken for parasite death at 0.1% w/v; how it was run: as §3
Staphylococcus aureus [15] = assay: Antimicrobial activity against Staphylococcus aureus at 100 ug/ml by agar plate diffusion technique; details: read-out: IZ; how it was run: as §2
Candida albicans [16] = assay: Antimicrobial activity against Candida albicans at 25 ug/ml by paper disc method; details: read-out: IZ; how it was run: as §1
Pseudomonas aeruginosa [17] = assay: Antimicrobial activity against Pseudomonas aeruginosa at 25 ug/ml by agar plate diffusion technique; details: read-out: IZ; how it was run: as §2
Pseudomonas aeruginosa [18] = assay: Antimicrobial activity against Pseudomonas aeruginosa at 50 ug/ml by agar plate diffusion technique; details: read-out: IZ; how it was run: as §2
Escherichia coli [19] = assay: Antimicrobial activity against Escherichia coli at 50 ug/ml by agar plate diffusion technique; details: read-out: IZ; how it was run: as §2
Escherichia coli [20] = assay: Antimicrobial activity against Escherichia coli at 100 ug/ml by agar plate diffusion technique; details: read-out: IZ; how it was run: as §2
Staphylococcus aureus [21] = assay: Antimicrobial activity against Staphylococcus aureus at 25 ug/ml by agar plate diffusion technique; details: read-out: IZ; how it was run: as §2
Escherichia coli [22] = assay: Antimicrobial activity against Escherichia coli at 25 ug/ml by agar plate diffusion technique; details: read-out: IZ; how it was run: as §2
Metaphire posthuma [23] = assay: Anthelmintic activity against Pheretima posthuma assessed as time taken for complete parasite paralysis at 0.5% w/v; how it was run: as §4
[24] = Antioxidant activity assessed as hydrogen peroxide scavenging activity after 10 mins
How it was run: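 H2O2 (20 mM) in PBS pH 7.4. 1 mL of sample or ascorbic acid in methanol (12.5–100 µg/mL) added to 2 mL H2O2 solution. A230 read after 10 min. % inhibition = [1 − (Vt/Vc)] × 100. Triplicate, averaged. IC50 derived from % inhibition across concentrations.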

[25] = Antioxidant activity assessed as potassium ferricyanide ion reducing power after 20 mins
How it was run: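 Oyaizu method. Samples or ascorbic acid in DMF (12.5–100 µg/mL) mixed with 0.2 M phosphate buffer pH 6.6 and 1% potassium ferricyanide, 20 min at 50 °C. 10% TCA added, centrifuged. Supernatant mixed with water and 0.1% FeCl3, read at 700 nm. % = [(Vt/Vc) − 1] × 100. IC50 derived.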

Metaphire posthuma [26] = assay: Anthelmintic activity against Pheretima posthuma assessed as time taken for parasite death at 0.5% w/v; how it was run: as §3
Pseudomonas aeruginosa [27] = assay: Antimicrobial activity against Pseudomonas aeruginosa at 100 ug/ml by agar plate diffusion technique; details: read-out: IZ; how it was run: as §2
Candida albicans [28] = assay: Antimicrobial activity against Candida albicans at 100 ug/ml by paper disc method; details: read-out: IZ; how it was run: as §1
[29] = Antioxidant activity assessed as nitric oxide radical scavenging activity after 150 mins
How it was run: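 10 mM sodium nitroprusside (4 mL), PBS pH 7.4 (1 mL) and sample or ascorbic acid in DMSO (1 mL, 12.5–100 µg/mL), incubated 150 min at 25 °C. Nitrite detected with sulphanilic acid (5 min) then naphthylethylenediamine (30 min, diffused light). Read at […]. Triplicate. % inhibition = [1 − (Vt/Vc)] × 100. IC50 derived from it.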

Compound	zone of inhibition at 50 µg/mL (Candida albicans [1]) [mm]	zone of inhibition at 100 µg/mL (Bacillus subtilis [2]) [mm]	IC50 [3] [µg/mL]	Time (Metaphire posthuma [4]) [min]	zone of inhibition at 25 µg/mL (Bacillus subtilis [5]) [mm]	zone of inhibition at 50 µg/mL (Bacillus subtilis [6]) [mm]	zone of inhibition at 50 µg/mL (Staphylococcus aureus [7]) [mm]	Time (Metaphire posthuma [8]) [min]	zone of inhibition at 25 µg/mL (Aspergillus niger [9]) [mm]	Time (Metaphire posthuma [10]) [min]	zone of inhibition at 100 µg/mL (Aspergillus niger [11]) [mm]	zone of inhibition at 50 µg/mL (Aspergillus niger [12]) [mm]	inhibition [13] [%]	Time (Metaphire posthuma [14]) [min]	zone of inhibition at 100 µg/mL (Staphylococcus aureus [15]) [mm]	zone of inhibition at 25 µg/mL (Candida albicans [16]) [mm]	zone of inhibition at 25 µg/mL (Pseudomonas aeruginosa [17]) [mm]	zone of inhibition at 50 µg/mL (Pseudomonas aeruginosa [18]) [mm]	zone of inhibition at 50 µg/mL (Escherichia coli [19]) [mm]	zone of inhibition at 100 µg/mL (Escherichia coli [20]) [mm]	also measured
COc1ccc(-c2nc(SC)n(C)c(=O)c2C#N)cc1	11.2	19.1	53 (≈ 184 µM)	72.67	11.7	13.1	12.8	54.56	11.6	46.56	18	12	21.3	78.22	14.8	9.33	6.19	8.84	7.19	8.79	zone of inhibition at 25 µg/mL (Staphylococcus aureus [21]): 8.76 mm; zone of inhibition at 25 µg/mL (Escherichia coli [22]): 5.08 mm; Time (Metaphire posthuma [23]): 42.65 min; IC50 [24]: 48 µg/mL (≈ 167 µM); IC50 [25]: 58 µg/mL (≈ 202 µM); Time (Metaphire posthuma [26]): 62.21 min; zone of inhibition at 100 µg/mL (Pseudomonas aeruginosa [27]): 9.17 mm; zone of inhibition at 100 µg/mL (Candida albicans [28]): 19.8 mm; IC50 [29]: 73 µg/mL (≈ 254 µM)
CCOC(=O)c1cnn(-c2nc(-c3ccc(OC)cc3)c(C#N)c(=O)n2C)c1N	12.6	18.1	68 (≈ 172 µM)	63.37	10.2	14	15.1	52.09	11.6	49.46	20.7	13	13.6	67.41	18.6	9.62	8.21	10.2	14.7	17.4	zone of inhibition at 25 µg/mL (Staphylococcus aureus [21]): 10.1 mm; zone of inhibition at 25 µg/mL (Escherichia coli [22]): 10.5 mm; Time (Metaphire posthuma [23]): 45.02 min; IC50 [24]: 74 µg/mL (≈ 188 µM); IC50 [25]: 59 µg/mL (≈ 150 µM); Time (Metaphire posthuma [26]): 57.93 min; zone of inhibition at 100 µg/mL (Pseudomonas aeruginosa [27]): 16.1 mm; zone of inhibition at 100 µg/mL (Candida albicans [28]): 19.8 mm; IC50 [29]: 79 µg/mL (≈ 200 µM)
CCOC(=O)c1cnn(-c2nc(-c3ccc(N(C)C)cc3)c(C#N)c(=O)n2C)c1N	13.7	20.9	111 (≈ 272 µM)	57.55	11.2	14.8	13.5	41.45	10.2	46.58	18.3	12.2	20.4	49.79	16.5	10.4	8.29	11.9	10.2	14	zone of inhibition at 25 µg/mL (Staphylococcus aureus [21]): 10.1 mm; zone of inhibition at 25 µg/mL (Escherichia coli [22]): 11.1 mm; Time (Metaphire posthuma [23]): 42.87 min; IC50 [24]: 119 µg/mL (≈ 292 µM); IC50 [25]: 98 µg/mL (≈ 241 µM); Time (Metaphire posthuma [26]): 58.72 min; zone of inhibition at 100 µg/mL (Pseudomonas aeruginosa [27]): 16.7 mm; zone of inhibition at 100 µg/mL (Candida albicans [28]): 17.7 mm; IC50 [29]: 115 µg/mL (≈ 282 µM)
Cn1c(NN)nc(-c2ccccc2O)c(C#N)c1=O	12.5	22.2	34 (≈ 132 µM)	37.1	9.81	13.8	12.2	35.42	8.24	33.85	16.5	10.6	34.4	50.13	17.7	9.62	7.27	9.17	9.58	11.2	zone of inhibition at 25 µg/mL (Staphylococcus aureus [21]): 10.6 mm; zone of inhibition at 25 µg/mL (Escherichia coli [22]): 8.39 mm; Time (Metaphire posthuma [23]): 30.13 min; IC50 [24]: 30 µg/mL (≈ 117 µM); IC50 [25]: 38 µg/mL (≈ 148 µM); Time (Metaphire posthuma [26]): 44.1 min; zone of inhibition at 100 µg/mL (Pseudomonas aeruginosa [27]): 13 mm; zone of inhibition at 100 µg/mL (Candida albicans [28]): 17.7 mm; IC50 [29]: 46 µg/mL (≈ 179 µM)
